Active and inactive are the calls of the source. The calls are words filed in the database; no cut-off is given here.
Key:
West Nile virus = assay: Antiviral activity against West Nile virus infected in BHK-WII RepRen1B cells assessed as inhibition of viral replication at 10 uM after 3 days by luciferase reporter gene assay relative to control; type: functional; conditions: for inhibition at 10 µM: 72 h
Procedure, shortened: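 Compound (DMSO, 10 μM final) added next day in triplicate; lycorine 1 μM served as control inhibitor. Three days on, live-cell Renilla substrate (1:1000 in phenol-red-free DME, 10% FBS) replaced medium. Luminescence measured; triplicate means compared with DMSO-alone wells.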

[1] = Cytotoxicity against BHK cells infected with West Nile virus replicon assessed as cell viability at 10 uM after 3 days by CellTiter 96 aqueous one solution cell proliferation assay relative to control; type: cell-based, Mesocricetus auratus; conditions: hamster; for Activity: bhk, 72 h, 10 µM
Procedure, shortened: (§1)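 WNV replicon BHK cells, about 3 × 10^3/well, plated without antibiotic selection; next day compound in DMSO (10 μM final for screening, or eight serial dilutions), 3 days at 37°C, 5% CO2. Tetrazolium reagent, absorbance 450 nm, triplicate means versus DMSO wells; CC50 = 50% reduction in proliferation; CC50s mean ± SD of two experiments, top dose 200 μM.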

Dengue virus = assay: Antiviral activity against Dengue virus infected in BHK pD2-hRucPac-2ATG cells assessed as inhibition of viral replication at 10 uM after 3 days by luciferase reporter gene assay relative to control; type: functional; conditions: for inhibition at 10 µM: 72 h
Procedure, shortened: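 Renilla luciferase-bearing DENV subgenomic replicon BHK cells, kept on 3 μg/mL puromycin, seeded at 1.5 × 10^3/well without selection. Next day, 10 μM final compound in DMSO added to triplicate wells; MPA 1 μM as control inhibitor. After 3 days, medium swapped for live-cell Renilla substrate (1:1000, phenol-red-free DME, 10% FBS). Luminescence read; triplicate mean compared with DMSO-only wells.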

[2] = Cytotoxicity against BHK cells infected with Dengue virus replicon assessed as cell viability at 10 uM after 3 days by CellTiter 96 aqueous one solution cell proliferation assay relative to control; type: cell-based, Mesocricetus auratus; conditions: hamster; for Activity: bhk, 72 h, 10 µM
Procedure, shortened: as §1, with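 “DENV” for “WNV”, “1.5” for “about 3”, “Tetrazolium (MTS-type)” for “Tetrazolium”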

[3] = tested on: Human immunodeficiency virus 1; assay: Antiviral activity against HIV1; type: functional, organism-based
[4] = target: Human immunodeficiency virus type 1 reverse transcriptase (Human immunodeficiency virus 1) (UniProt Q72547); assay: Inhibition of HIV1 reverse transcriptase
[5] = tested on: unidentified influenza virus; assay: Antiviral activity against Influenzae virus; type: functional, organism-based
Human betaherpesvirus 5 = assay: Antiviral activity against Human cytomegalovirus; type: functional, organism-based
Hepatitis C virus = assay: Antiviral activity against HCV; type: functional, organism-based; conditions: Hepacivirus hominis

Row | Compound | inhibition at 10 µM (West Nile virus) [%] | Activity [1] [%] | inhibition at 10 µM (Dengue virus) [%] | Activity [2] [%] | also measured
1 | Cc1cn([C@H]2C[C@H](N3C(=O)CSC3c3ccc4[nH]ccc4c3)[C@@H](CO)O2)c(=O)[nH]c1=O (mixture of isomers) | 9.7 | 100 | 13 | 95 | –
2 | Cc1cn([C@H]2C[C@H](N=[N+]=[N-])[C@@H](CO[Si](C)(C)C(C)(C)C)O2)c(=O)[nH]c1=O | 17 | 96 | 3.6 | 87 | –
3 | Cc1cn([C@H]2C[C@H](n3nncc3-c3cc4ccccc4c4ccccc34)[C@@H](CO)O2)c(=O)[nH]c1=O | 0 | 100 | 0 | 95 | –
4 | Cc1cn([C@H]2C[C@H](NC(=O)c3c[nH]c4ccccc34)[C@@H](CO)O2)c(=O)[nH]c1=O | 0 | 97 | 4.3 | 96 | –
5 | Cc1cn([C@H]2C[C@H](N3C(=O)CSC3c3c4ccccc4cc4ccccc34)[C@@H](CO)O2)c(=O)[nH]c1=O (mixture of isomers) | 12 | 100 | 0 | 96 | –
6 | Cc1cn([C@H]2C[C@H](NC(=O)c3c4ccccc4cc4ccccc34)[C@@H](CO)O2)c(=O)[nH]c1=O | 0 | 92 | 0 | 95 | –
7 | Cc1cn([C@H]2C[C@H](n3nncc3-c3ccc(-c4ccccc4)cc3)[C@@H](CO)O2)c(=O)[nH]c1=O | 23 | 100 | 2.3 | 92 | –
8 | Cc1cn([C@H]2C[C@H](n3nncc3C3CCCCC3)[C@@H](CO)O2)c(=O)[nH]c1=O | 0 | 100 | 10 | 100 | –
9 | Cc1cn([C@H]2C[C@H](n3nncc3COc3ccccc3)[C@@H](CO)O2)c(=O)[nH]c1=O | 0 | 96 | 0 | 100 | –
10 | Cc1cn([C@H]2C[C@H](NC(=O)C(c3ccccc3)(c3ccccc3)c3ccccc3)[C@@H](CO)O2)c(=O)[nH]c1=O | 0 | 95 | 16 | 94 | –
11 | Cc1cn([C@H]2C[C@H](n3nncc3-c3cccc4ccccc34)[C@@H](CO)O2)c(=O)[nH]c1=O | 3.3 | 100 | 0 | 90 | –
12 | Cc1cn([C@H]2C[C@H](N=[N+]=[N-])[C@@H](CO)O2)c(=O)[nH]c1=O [ZIDOVUDINE] | 0 | – | 0 | – | viability at 72 h, 10 µM ([1]; BHK cells infected with West Nile virus replicon, read-out: Activity): 83%; viability at 72 h, 10 µM ([2]; BHK cells infected with Dengue virus replicon, read-out: Activity): 89%
13 | CCOCOC[C@H]1O[C@@H](n2cc(C)c(=O)[nH]c2=O)C[C@@H]1n1nncc1-c1ccc2cc(OC)ccc2c1 | 0 | 89 | 13 | 95 | –
14 | Cc1cn([C@H]2C[C@H](n3nncc3-c3ccccc3)[C@@H](CO)O2)c(=O)[nH]c1=O | 4 | 99 | 0 | 100 | –
15 | Cc1cn([C@H]2C[C@H](NC(=O)c3ccc(N4CCOCC4)cc3)[C@@H](CO[Si](C)(C)C(C)(C)C)O2)c(=O)[nH]c1=O | – | – | – | – | Activity [3]: inactive; inhibition [4]: inactive; Activity [5]: inactive; Activity (Human betaherpesvirus 5): inactive; Activity (Hepatitis C virus): inactive; inhibition (West Nile virus): Active; inhibition (Dengue virus): Active
16 | COc1ccc2cc(-c3cnnn3[C@H]3C[C@H](n4cc(C)c(=O)[nH]c4=O)O[C@@H]3COC(C)=O)ccc2c1 | 5.3 | 100 | 0 | 97 | –
17 | Cc1ccc(S(=O)(=O)NC(=O)N[C@H]2C[C@H](n3cc(C)c(=O)[nH]c3=O)O[C@@H]2CO[Si](C)(C)C(C)(C)C)cc1 | – | – | – | – | Activity [3]: inactive; inhibition [4]: inactive; Activity [5]: inactive; Activity (Human betaherpesvirus 5): inactive; Activity (Hepatitis C virus): inactive; inhibition (West Nile virus): Active; inhibition (Dengue virus): Active
18 | COc1ccc2cc(C(=O)N[C@H]3C[C@H](n4cc(C)c(=O)[nH]c4=O)O[C@@H]3CO)ccc2c1 | 0 | 100 | 0 | 100 | –
19 | COC[C@H]1O[C@@H](n2cc(C)c(=O)n(C)c2=O)C[C@@H]1n1nncc1-c1ccc2cc(OC)ccc2c1 | 0 | 100 | 0 | 100 | –
20 | Cc1cn([C@H]2C[C@H](NC(=O)Nc3ccccc3)[C@@H](CO[Si](C)(C)C(C)(C)C)O2)c(=O)[nH]c1=O | – | – | – | – | Activity [3]: inactive; inhibition [4]: inactive; Activity [5]: inactive; Activity (Human betaherpesvirus 5): inactive; Activity (Hepatitis C virus): inactive; inhibition (West Nile virus): Active; inhibition (Dengue virus): Active
21 | COc1ccc(C(OC[C@H]2O[C@@H](n3cc(C)c(=O)[nH]c3=O)C[C@@H]2n2nncc2-c2ccc3cc(OC)ccc3c2)(c2ccccc2)c2ccc(OC)cc2)cc1 | 23 | 93 | 46 | 93 | –
22 | Cc1cn([C@H]2C[C@H](n3nncc3-c3ccc(Oc4ccccc4)cc3)[C@@H](CO)O2)c(=O)[nH]c1=O | 9 | 99 | 0 | 100 | –
23 | Cc1cn([C@H]2C[C@H](NC(=O)c3ccc4ccccc4c3)[C@@H](CO)O2)c(=O)[nH]c1=O | 0 | 92 | 45 | 97 | –
24 | COc1ccc2cc(-c3cnnn3[C@H]3C[C@H](n4cc(C)c(=O)[nH]c4=O)O[C@@H]3COC3CCCCO3)ccc2c1 (some centres undefined) | 1 | 75 | 21 | 92 | –
25 | Cc1cn([C@H]2C[C@H](n3cc(-c4ccc5[nH]ccc5c4)nn3)[C@@H](CO)O2)c(=O)[nH]c1=O | 0 | 100 | 8.2 | 100 | –
26 | Cc1cn([C@H]2C[C@H](N3C(=O)CSC3c3ccccc3)[C@@H](CO)O2)c(=O)[nH]c1=O (mixture of isomers) | 0 | 99 | 0 | 100 | –
27 | Cc1cn([C@H]2C[C@H](n3cc(-c4ccc(-c5ccccc5)cc4)nn3)[C@@H](CO)O2)c(=O)[nH]c1=O | 14 | 100 | 10 | 100 | –
28 | Cc1cn([C@H]2C[C@H](NC(=O)c3cccc4ccccc34)[C@@H](CO)O2)c(=O)[nH]c1=O | 0 | 87 | 15 | 98 | –
29 | Cc1cn([C@H]2C[C@H](n3nncc3C3CC3)[C@@H](CO)O2)c(=O)[nH]c1=O | 0 | 97 | 4.7 | 100 | –
30 | COc1ccc2cc(-c3cnnn3[C@H]3C[C@H](n4cc(C)c(=O)[nH]c4=O)O[C@@H]3CO)ccc2c1 | 7.4 | 100 | 0 | 100 | –
